In ChEMBL document CHEMBL4118097, “Selective Inhibitors of Dual Leucine Zipper Kinase (DLK, MAP3K12) with Activity in a Model of Alzheimer's Disease” (J Med Chem, 2017):

Experiments:
[1] = target: Mast/stem cell growth factor receptor Kit (Homo sapiens) (UniProt P10721); assay: Inhibition of recombinant GST/His-tagged human KIT cytoplasmic domain (544 to 976 residues) at 1 uM by FRET assay relative to control
Procedure, shortened: (§1)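 Single-point screen at 1 μM compound in a 220-kinase panel run by Life Technologies (SelectScreen). Z′-LYTE format: phosphorylation of a labeled peptide substrate read by FRET. Values are reported as percent inhibition.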

[2] = target: Ribosomal protein S6 kinase (Homo sapiens) (UniProt P51812+Q9UBS0+O75676+Q15349+O75582+P23443+Q9UK32+Q15418); assay: Inhibition of recombinant GST-tagged human p70S6K catalytic domain expressed in baculovirus expression system at 1 uM by FRET assay relative to control; procedure, shortened: as §1
[3] = target: Dual specificity protein kinase CLK4 (Homo sapiens) (UniProt Q9HAZ1); assay: Inhibition of full length recombinant GST-tagged human CLK4 expressed in baculovirus expression system at 1 uM by FRET assay relative to control
[4] = target: Platelet-derived growth factor receptor alpha (Homo sapiens) (UniProt P16234); assay: Inhibition of recombinant GST-tagged human PDGFRalpha cytoplasmic domain expressed in baculovirus expression system at 1 uM by FRET assay relative to control; procedure, shortened: as §1
[5] = target: Ephrin type-B receptor 3 (Homo sapiens) (UniProt P54753); assay: Inhibition of recombinant GST-tagged human EphB3 cytoplasmic domain expressed in baculovirus expression system at 1 uM by FRET assay relative to control; procedure, shortened: as §1
[6] = target: Misshapen-like kinase 1 (Homo sapiens) (UniProt Q8N4C8); assay: Inhibition of recombinant human GST-tagged MINK1 expressed in baculovirus at 1 uM by FRET assay relative to control
[7] = target: Mitogen-activated protein kinase 12 (Homo sapiens) (UniProt P53778); assay: Inhibition of recombinant full length His-tagged human p38gamma expressed in baculovirus expression system at 1 uM by FRET assay relative to control
Homo sapiens [8] = organism: Homo sapiens; assay: Binding affinity to L-type calcium channel verapamil/phenylalkylamine binding site (unknown origin) receptor at 10 uM relative to control
Procedure, shortened: (§2)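 Broad radioligand-binding and enzyme screening panel covering 42 targets (biogenic amine and neuropeptide receptors, ion channels, neurotransmitter transporters, acetylcholinesterase). Single test concentration of 10 μM. Results expressed as binding relative to control, with a hit defined as >50% of control.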

[9] = target: Fibroblast growth factor receptor 1 (Homo sapiens) (UniProt P11362); assay: Inhibition of recombinant His-tagged human FGFR1 cytoplasmic domain expressed in baculovirus expression system at 1 uM by FRET assay relative to control; procedure, shortened: as §1
[10] = target: Serine/threonine-protein kinase TAO2 (Homo sapiens) (UniProt Q9UL54); assay: Inhibition of recombinant GST-tagged human TAO2 catalytic domain (1 to 314 residues) expressed in baculovirus expression system at 1 uM by FRET assay relative to control; procedure, shortened: as §1
[11] = test system: RAF proto-oncogene serine/threonine-protein kinase (Homo sapiens), P04049 [Y340D,Y341D]; assay: Inhibition of recombinant N-terminal GST-tagged human RAF1 catalytic domain (306 to 648 residues) Y340D/Y341D double mutant expressed in baculovirus expression system at 1 uM by FRET assay relative to control
Procedure, shortened: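 Part of a 220-kinase panel run at a single concentration of 1 μM. Z′-LYTE format: phosphorylation of a labelled peptide read by FRET. Values reported as percent inhibition.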

[12] = target: Ribosomal protein S6 kinase alpha-5 (Homo sapiens) (UniProt O75582); assay: Inhibition of recombinant full length GST-tagged human MSK1 expressed in baculovirus at 1 uM by FRET assay relative to control
Procedure, shortened: (§3)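 Single-concentration screen at 1 μM in Life Technologies SelectScreen, across a 220-kinase panel. Z′-LYTE format measures phosphorylation of a labeled peptide by FRET. Results are reported as percent inhibition.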

[13] = target: Mitogen-activated protein kinase kinase kinase 10 (Homo sapiens, UniProt Q02779); assay: Inhibition of recombinant human full length GST-tagged MLK2 expressed in baculovirus expression system by FRET assay
[14] = target: Tyrosine-protein kinase JAK1 (Homo sapiens) (UniProt P23458); assay: Inhibition of recombinant GST-tagged human JAK1 catalytic domain (866 to 1154 residues) expressed in baculovirus expression system at 1 uM by FRET relative to control; procedure, shortened: as §1
[15] = target: Mitogen-activated protein kinase 8 (Homo sapiens, UniProt P45983); assay: Inhibition of recombinant full length His-tagged human JNK1alpha1 expressed in baculovirus expression system at 1 uM by FRET assay relative to control
[16] = target: Tyrosine-protein kinase ABL1 (Homo sapiens) (UniProt P00519); assay: Inhibition of recombinant GST/His-tagged human Abl (118 to 535 residues) at 1 uM by FRET assay relative to control; procedure, shortened: as §1
[17] = target: GABA-A receptor; alpha-1/beta-2/gamma-2 (Homo sapiens) (UniProt P14867+P47870+P18507); assay: Binding affinity to GABA-A alpha1beta2gamma2 receptor (unknown origin) at 10 uM relative to control; format: protein-complex assay; procedure, shortened: as §2
Homo sapiens [18] = organism: Homo sapiens; assay: Binding affinity to sodium channel site 2 (unknown origin) receptor at 10 uM relative to control; procedure, shortened: as §2
[19] = target: Mitogen-activated protein kinase 1 (Homo sapiens) (UniProt P28482); assay: Inhibition of recombinant GST-tagged human ERK2 expressed in Escherichia coli at 1 uM by FRET assay relative to control; procedure, shortened: as §1
[20] = target: Dual specificity mitogen-activated protein kinase kinase 1 (Homo sapiens) (UniProt Q02750); assay: Inhibition of recombinant full length His-tagged human MEK1 expressed in baculovirus expression system at 1 uM by FRET assay relative to control
[21] = target: Serine/threonine-protein kinase 25 (Homo sapiens) (UniProt O00506); assay: Inhibition of recombinant full length GST-tagged human YSK1 expressed in baculovirus expression system at 1 uM by FRET assay relative to control
[22] = target: 5-hydroxytryptamine receptor 1B (Homo sapiens) (UniProt P28222); assay: Binding affinity to 5HT1B receptor (unknown origin) receptor at 10 uM relative to control; procedure, shortened: as §2
[23] = target: Dual specificity tyrosine-phosphorylation-regulated kinase 3 (Homo sapiens) (UniProt O43781); assay: Inhibition of full length recombinant GST-tagged human DYRK3 expressed in baculovirus expression system at 1 uM by FRET assay relative to control
[24] = target: Serine/threonine-protein kinase 4 (Homo sapiens) (UniProt Q13043); assay: Inhibition of recombinant full length GST-tagged human MST1 expressed in baculovirus at 1 uM by FRET assay relative to control; procedure, shortened: as §3
[25] = target: Serine/threonine-protein kinase BRSK1 (Homo sapiens) (UniProt Q8TDC3); assay: Inhibition of recombinant full length GST-tagged human BrSK1 expressed in baculovirus expression system at 1 uM by FRET assay relative to control; procedure, shortened: as §3
[26] = target: Serine/threonine-protein kinase WNK2 (Homo sapiens) (UniProt Q9Y3S1); assay: Inhibition of recombinant GST-tagged human WNK2 expressed in baculovirus expression system at 1 uM by FRET assay relative to control; procedure, shortened: as §1

Sequence of Serine/threonine-protein kinase TAO2 (Homo sapiens) (Q9UL54 whole entry, the tested form may be a part): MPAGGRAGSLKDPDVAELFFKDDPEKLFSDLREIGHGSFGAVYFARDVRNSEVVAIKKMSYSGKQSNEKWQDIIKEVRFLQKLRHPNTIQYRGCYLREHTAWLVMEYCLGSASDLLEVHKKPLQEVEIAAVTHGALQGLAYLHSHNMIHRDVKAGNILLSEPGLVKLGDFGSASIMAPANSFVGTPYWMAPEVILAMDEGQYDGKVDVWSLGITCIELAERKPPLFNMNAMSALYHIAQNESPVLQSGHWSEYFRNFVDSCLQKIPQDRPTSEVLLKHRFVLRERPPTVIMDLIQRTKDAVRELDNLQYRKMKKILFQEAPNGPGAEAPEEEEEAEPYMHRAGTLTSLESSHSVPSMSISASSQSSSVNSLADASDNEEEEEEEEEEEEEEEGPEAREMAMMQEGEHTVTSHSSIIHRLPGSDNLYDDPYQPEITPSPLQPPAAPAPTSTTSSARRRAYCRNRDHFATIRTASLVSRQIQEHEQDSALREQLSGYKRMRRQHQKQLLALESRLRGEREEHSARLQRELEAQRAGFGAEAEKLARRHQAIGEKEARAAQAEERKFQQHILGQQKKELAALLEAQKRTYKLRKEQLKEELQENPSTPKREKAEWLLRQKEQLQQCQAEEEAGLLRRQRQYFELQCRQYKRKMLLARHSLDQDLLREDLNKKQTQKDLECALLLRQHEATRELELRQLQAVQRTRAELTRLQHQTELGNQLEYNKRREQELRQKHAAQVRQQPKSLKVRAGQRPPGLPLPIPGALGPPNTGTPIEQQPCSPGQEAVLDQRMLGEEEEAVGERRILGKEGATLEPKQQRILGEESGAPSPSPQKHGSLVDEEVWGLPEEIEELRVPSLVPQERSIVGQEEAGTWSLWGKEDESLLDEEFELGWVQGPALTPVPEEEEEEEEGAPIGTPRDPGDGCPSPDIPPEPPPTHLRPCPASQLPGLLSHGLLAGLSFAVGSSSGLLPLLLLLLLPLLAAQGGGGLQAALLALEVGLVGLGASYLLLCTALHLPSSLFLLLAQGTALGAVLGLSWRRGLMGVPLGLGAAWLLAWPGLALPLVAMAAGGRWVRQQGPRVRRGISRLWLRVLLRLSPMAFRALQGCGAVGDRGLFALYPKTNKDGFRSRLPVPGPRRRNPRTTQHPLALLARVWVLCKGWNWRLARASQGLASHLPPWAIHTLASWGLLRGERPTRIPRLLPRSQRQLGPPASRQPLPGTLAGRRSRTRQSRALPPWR
Sequence of Dual specificity mitogen-activated protein kinase kinase 1 (Homo sapiens) (Q02750 whole entry): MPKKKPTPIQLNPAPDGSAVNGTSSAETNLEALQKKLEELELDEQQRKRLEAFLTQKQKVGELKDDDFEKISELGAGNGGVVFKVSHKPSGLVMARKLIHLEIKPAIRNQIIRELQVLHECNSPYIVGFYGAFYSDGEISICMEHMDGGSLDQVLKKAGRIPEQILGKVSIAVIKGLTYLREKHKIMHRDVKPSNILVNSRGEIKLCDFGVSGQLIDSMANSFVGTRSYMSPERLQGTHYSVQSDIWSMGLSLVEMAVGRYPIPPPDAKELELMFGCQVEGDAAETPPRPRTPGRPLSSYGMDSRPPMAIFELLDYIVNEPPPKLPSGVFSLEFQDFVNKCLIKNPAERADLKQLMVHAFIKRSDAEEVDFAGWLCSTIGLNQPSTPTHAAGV
Sequence of Dual specificity tyrosine-phosphorylation-regulated kinase 3 (Homo sapiens) (O43781 whole entry): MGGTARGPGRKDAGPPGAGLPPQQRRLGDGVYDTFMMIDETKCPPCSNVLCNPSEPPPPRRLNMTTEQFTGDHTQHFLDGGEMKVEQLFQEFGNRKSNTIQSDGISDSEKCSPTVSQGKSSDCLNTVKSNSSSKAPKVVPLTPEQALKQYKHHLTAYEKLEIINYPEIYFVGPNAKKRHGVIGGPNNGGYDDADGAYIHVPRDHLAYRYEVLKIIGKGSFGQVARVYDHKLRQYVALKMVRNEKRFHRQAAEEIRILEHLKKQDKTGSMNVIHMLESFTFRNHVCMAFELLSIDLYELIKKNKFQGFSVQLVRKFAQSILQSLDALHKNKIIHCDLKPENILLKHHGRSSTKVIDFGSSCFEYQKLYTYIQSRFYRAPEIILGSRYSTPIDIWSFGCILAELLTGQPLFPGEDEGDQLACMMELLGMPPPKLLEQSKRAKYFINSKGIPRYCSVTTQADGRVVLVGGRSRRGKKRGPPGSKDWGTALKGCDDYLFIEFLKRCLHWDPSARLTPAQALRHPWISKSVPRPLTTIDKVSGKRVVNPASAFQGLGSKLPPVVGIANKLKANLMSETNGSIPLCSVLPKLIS
Sequence of Mitogen-activated protein kinase 1 (Homo sapiens) (P28482 whole entry): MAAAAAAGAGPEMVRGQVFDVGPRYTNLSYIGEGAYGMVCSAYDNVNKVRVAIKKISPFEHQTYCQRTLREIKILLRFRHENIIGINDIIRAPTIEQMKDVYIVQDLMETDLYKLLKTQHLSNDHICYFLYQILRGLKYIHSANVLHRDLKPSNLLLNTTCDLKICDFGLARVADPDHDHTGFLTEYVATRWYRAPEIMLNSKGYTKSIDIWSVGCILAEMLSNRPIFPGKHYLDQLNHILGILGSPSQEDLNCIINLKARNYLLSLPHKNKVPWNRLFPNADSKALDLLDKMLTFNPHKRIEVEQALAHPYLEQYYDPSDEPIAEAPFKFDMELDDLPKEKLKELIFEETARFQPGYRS
Sequence of Tyrosine-protein kinase JAK1 (Homo sapiens) (P23458 whole entry, the tested form may be a part): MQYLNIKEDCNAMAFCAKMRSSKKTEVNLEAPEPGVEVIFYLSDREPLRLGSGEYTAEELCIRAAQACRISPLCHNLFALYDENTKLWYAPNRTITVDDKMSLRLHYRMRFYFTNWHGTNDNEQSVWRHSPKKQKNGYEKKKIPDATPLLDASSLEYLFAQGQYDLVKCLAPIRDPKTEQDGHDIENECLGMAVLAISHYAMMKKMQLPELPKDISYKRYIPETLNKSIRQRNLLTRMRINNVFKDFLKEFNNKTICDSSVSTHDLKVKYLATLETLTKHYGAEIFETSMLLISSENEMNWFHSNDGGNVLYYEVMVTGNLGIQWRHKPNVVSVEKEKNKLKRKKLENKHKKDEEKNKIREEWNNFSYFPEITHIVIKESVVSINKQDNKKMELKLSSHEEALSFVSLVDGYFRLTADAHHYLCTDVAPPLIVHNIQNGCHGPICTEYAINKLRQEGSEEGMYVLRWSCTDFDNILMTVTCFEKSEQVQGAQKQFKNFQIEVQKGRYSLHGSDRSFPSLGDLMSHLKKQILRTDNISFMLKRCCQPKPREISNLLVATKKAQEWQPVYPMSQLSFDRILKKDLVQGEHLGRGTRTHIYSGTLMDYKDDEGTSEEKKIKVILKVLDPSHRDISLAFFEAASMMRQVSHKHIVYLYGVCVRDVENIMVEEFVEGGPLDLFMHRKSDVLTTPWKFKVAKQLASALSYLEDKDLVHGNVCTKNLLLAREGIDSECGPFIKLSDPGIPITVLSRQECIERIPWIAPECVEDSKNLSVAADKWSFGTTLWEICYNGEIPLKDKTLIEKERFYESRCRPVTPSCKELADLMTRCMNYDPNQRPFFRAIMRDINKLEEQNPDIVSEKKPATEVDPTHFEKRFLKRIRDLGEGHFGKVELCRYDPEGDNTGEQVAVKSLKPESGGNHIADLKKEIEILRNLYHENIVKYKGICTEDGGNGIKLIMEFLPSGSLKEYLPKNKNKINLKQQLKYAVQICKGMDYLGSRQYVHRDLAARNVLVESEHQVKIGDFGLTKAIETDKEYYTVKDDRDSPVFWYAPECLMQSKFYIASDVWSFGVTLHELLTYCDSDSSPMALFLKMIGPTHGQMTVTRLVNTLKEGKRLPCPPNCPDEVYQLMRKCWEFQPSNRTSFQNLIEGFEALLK
Sequence of RAF proto-oncogene serine/threonine-protein kinase (Homo sapiens), P04049 [Y340D,Y341D] (P04049 whole entry Y340D/Y341D, the tested form may be a part): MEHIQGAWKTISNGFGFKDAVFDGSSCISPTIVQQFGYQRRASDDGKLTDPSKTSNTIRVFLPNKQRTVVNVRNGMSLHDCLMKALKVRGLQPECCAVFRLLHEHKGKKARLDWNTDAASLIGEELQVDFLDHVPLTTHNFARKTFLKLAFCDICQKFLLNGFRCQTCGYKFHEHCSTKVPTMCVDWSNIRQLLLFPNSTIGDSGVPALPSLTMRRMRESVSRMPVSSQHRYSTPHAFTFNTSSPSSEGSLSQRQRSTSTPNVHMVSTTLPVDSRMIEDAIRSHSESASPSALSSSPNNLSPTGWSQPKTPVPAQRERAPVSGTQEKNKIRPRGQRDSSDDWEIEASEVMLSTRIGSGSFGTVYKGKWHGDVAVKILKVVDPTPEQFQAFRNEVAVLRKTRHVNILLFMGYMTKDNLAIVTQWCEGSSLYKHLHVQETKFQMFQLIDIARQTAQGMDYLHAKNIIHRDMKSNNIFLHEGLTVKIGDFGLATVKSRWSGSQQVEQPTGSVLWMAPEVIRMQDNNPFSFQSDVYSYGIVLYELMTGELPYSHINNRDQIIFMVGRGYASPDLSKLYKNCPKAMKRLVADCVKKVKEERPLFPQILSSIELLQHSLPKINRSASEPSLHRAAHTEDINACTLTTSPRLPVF
Sequence of Dual specificity protein kinase CLK4 (Homo sapiens) (Q9HAZ1 whole entry, looked up, the tested form may be a part): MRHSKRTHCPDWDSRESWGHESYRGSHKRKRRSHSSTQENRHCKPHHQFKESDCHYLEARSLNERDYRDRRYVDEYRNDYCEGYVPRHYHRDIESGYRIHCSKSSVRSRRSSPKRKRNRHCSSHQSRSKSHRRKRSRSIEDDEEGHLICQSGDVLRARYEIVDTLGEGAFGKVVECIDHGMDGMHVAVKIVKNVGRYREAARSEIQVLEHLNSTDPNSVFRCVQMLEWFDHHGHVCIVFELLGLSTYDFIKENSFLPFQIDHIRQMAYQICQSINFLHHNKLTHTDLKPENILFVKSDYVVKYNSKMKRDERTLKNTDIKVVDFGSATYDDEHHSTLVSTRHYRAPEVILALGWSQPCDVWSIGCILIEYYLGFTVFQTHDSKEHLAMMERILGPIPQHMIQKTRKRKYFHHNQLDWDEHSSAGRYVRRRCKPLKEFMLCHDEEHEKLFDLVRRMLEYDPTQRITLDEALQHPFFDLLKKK

Structure (SMILES) | inhibition [1] [%] | inhibition [2] [%] | inhibition [3] [%] | inhibition [4] [%] | inhibition [5] [%] | inhibition [6] [%] | inhibition [7] [%] | Activity (Homo sapiens [8]) [%] | inhibition [9] [%] | inhibition [10] [%] | inhibition [11] [%] | inhibition [12] [%] | IC50 [13] [µM] | inhibition [14] [%] | inhibition [15] [%] | inhibition [16] [%] | Activity [17] [%] | Activity (Homo sapiens [18]) [%] | inhibition [19] [%] | inhibition [20] [%] | other results
CC(C)n1nc(-c2cnc(N)c(OC(F)(F)F)c2)cc1[C@H]1[C@@H]2CN(C3COC3)C[C@@H]21 | 23.9 | 4.5 | 14.5 | 7.1 | 4.6 | 33.3 | 7.8 | > 50 | 2.4 | 0.6 | -1.9 | 7.2 | 7.88 | 6.9 | 9.1 | 10.9 | > 50 | > 50 | 5.2 | 14.8 | inhibition [21]: 8%; Activity [22]: > 50%; inhibition [23]: 0.6%; inhibition [24]: 3.5%; inhibition [25]: 5.8%; inhibition [26]: 1.4%
Nc1ncc(-c2cc([C@H]3[C@@H]4CN(C5COC5)C[C@@H]43)n(CC3CC3)n2)cc1C(F)(F)F | 6.5 | 6.9 | 16.4 | 11.1 | 10 | 12 | 7.8 | > 50 | 3.4 | -3.9 | 4 | 1.9 | 5.15 | 3.9 | 1.5 | 14.9 | > 50 | > 50 | 6.3 | 0 | inhibition [21]: -3.8%; Activity [22]: > 50%; inhibition [23]: -7.9%; inhibition [24]: -8.7%; inhibition [25]: -0.3%; inhibition [26]: -0.6%
